Source: PubChem BioAssay
This is a sample that favours compounds with a hit; in the whole collection about 4% have one here.
CHOP UPR activ = activators of apoptotic CHOP UPR arm, primary screen, cell-based, CHO-CHOP luciferase reporter, luminescence, uHTS; UPR activation; percent of tunicamycin response over DMSO baseline; activation, % at 10 µM; 330,000 tested, 0.34% active; AID 449763, 2010;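 active means at 10 µM dose, activation of 40% or more, normalized to positive control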;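 further: 100% = tunicamycin at 10 µg/mL and 0% = DMSO alone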
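Material: CHO-CHOP cells, stable luciferase reporter of PERK-eIF2a-CHOP signalling; quantity: 500 reporter cells seeded per well; buffer or medium: F12 medium containing 10% fetal bovine serum; compound: one dose, 10 µM in 0.5% DMSO; incubation: 6 h compound treatment, 37 °C; measured by: Steady-Glo luciferase luminescence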
ABHD5-PLIN5 inh = ABHD5-PLIN5 interaction inhibitors, primary screen, cell lysate, split luciferase complementation, luminescence; AID 602281, 2012; Split G. princeps luciferase complementation, 4 h; 360,000 tested, 0.78% active; inhibition, % at 4 µM;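 active means inhibition above the mean inhibition across every tested compound plus 3 SD, cut at about 22% in these data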;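 further: 0% = DMSO only wells and the 100% control is not disclosed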
Exocytosis inh = LAMP-1 surface exposure blockers, TALL-104 cells – cell-based, flow cytometry, MLPCN library, primary screen. 360,000 tested, 0.66% active. TALL-104 LAMP-1 surface exposure; cells stimulated with thapsigargin and PMA. AID 651702, 2012. inhibition, % at 10 µM;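 active means inhibition above about 55%, limit read from the data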
Mdm2 MdmX PPI = inhibitors of human Mdm2-MdmX association, primary screen, cell-based, luminescence, split luciferase, SaOS-2, uHTS; Protein Mdm4 (Homo sapiens) + E3 ubiquitin-protein ligase Mdm2 (Homo sapiens), …; SaOS-2 split-luciferase Mdm2/MdmX complementation; inhibition, % at 8 µM; 330,000 tested, 3% active; AID 485346, 2010;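 active means inhibition of at least 50% at 8 µM in the primary screen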
UPR XBP1 act = activators of adaptive XBP1 UPR arm, primary screen, cell-based, CHO-XBP1 luciferase reporter, luminescence, uHTS; IRE1-XBP1 UPR activation; percent of tunicamycin response, DMSO as zero; 330,000 tested, 0.33% active; activation, % at 20 µM; AID 463104, 2010;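 active means versus positive control, 20 µM dose yields 30% or more activation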;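 further: 100% = tunicamycin at 10 µg/mL and 0% = DMSO only wells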
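Material: CHO-XBP1 cells stably carrying IRE1-XBP1-driven luciferase reporter / Amount: 1000 cells per well / Compound: 20 µM, 1% DMSO / Times: 6 h treatment, 37 °C / Detection: luciferase luminescence / Measure: % activation of reporter signal versus tunicamycin and DMSO controls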
Mdm2 MdmX conf = Mdm2-MdmX complex disruptors, retested hits, confirmation, luminescence, single concentration. shares compounds with Mdm2 MdmX PPI. Mdm2-MdmX binding, luminescent assay. inhibition, % at 8 µM. 10,000 tested, 55% active; in the data active means inhibition above about 40%
Full FLuc ctr = full-length luciferase signal inhibition, confirmation, counter-screen for Mdm2/MdmX interaction inhibitor project, cell-based, single concentration, SaOS-2 | shares compounds with Mdm2 MdmX PPI | SaOS-2 full-length luciferase counterscreen, luminescence | inhibition, % at 8 µM | 6,200 tested, 77% active | AID 504607, 2011;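 active means mean inhibition at 8 µM reaching about 37%, which flags the compound as non-specific, limit read from the data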;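 further: p53-null SaOS-2 cells with luciferase driven by a doxycycline-inducible promoter; compound on cells about two nights before reading with doxycycline added after day one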
* hit, by the source's call; x = not tested or not shown.

SMILES | CHOP UPR activ | ABHD5-PLIN5 inh | Exocytosis inh | Mdm2 MdmX PPI | UPR XBP1 act | Mdm2 MdmX conf | Full FLuc ctr
N#C/C(=C\C=C\c1ccccc1[N+](=O)[O-])C(=O)NCc1ccccc1 | 3 | 12 | 11 | 97* | -7 | 66* | 17
O=[N+]([O-])c1c(Nc2ccccc2O)cc(Cl)c2nonc12 | -8 | 63* | 61* | 95* | -11 | 100* | 54*
CCOC(=O)c1c(NC(=O)COC(=O)c2cccnc2OCC)sc(C(=O)N(CC)CC)c1C | 3 | 3 | -1 | 9 | -3 | x | x
CC(C)C[C@H](CO)Nc1nc(Nc2cccc(Cl)c2)c2ncn(C(C)C)c2n1 | 4 | -4 | 0 | 75* | 2 | 65* | 58*
CCc1cc2cc3c(cc2nc1SCC(=O)Nc1cc(C)on1)OCO3 | 10 | 0 | 1 | 81* | 15 | 8 | x
CCN(c1cccc(C)c1)S(=O)(=O)c1ccc(-c2cc(C)no2)s1 | -3 | -4 | 19 | 53* | 4 | 53* | 69*
COc1ccc(Cc2nnc(NC(=O)c3cc(OC)cc(OC)c3)s2)cc1 | 1 | -5 | 7 | 52* | -3 | 46* | 86*
CC(C)C(=O)Nc1nc2ccc(S(C)(=O)=O)cc2s1 | 2 | 6 | -7 | 48 | 2 | x | x
Cc1ccc(C)c(NC(=O)C(Sc2nc3ccccc3c(=O)n2CC(C)C)c2ccccc2)c1 (centres undefined) | 3 | 6 | 11 | 84* | -3 | 63* | 83*
O=C(COc1ccc(F)cc1)Nc1nc(-c2ccccn2)cs1 | 3 | -11 | 6 | 64* | -2 | 70* | 62*
Cc1ccc(O)c(NC(=O)c2cc3nc4c(c(C(F)(F)F)n3n2)CCc2ccccc2-4)c1 | 1 | 5 | -2 | 80* | 12 | 32 | 80*
CC(CCc1ccccc1)NC(=O)Cc1ccc([N+](=O)[O-])cc1 (centres undefined) | 3 | -6 | -5 | 12 | -2 | x | x
COc1cc(-c2noc(C)c2C#Cc2ccsc2)cc(OC)c1OC | 1 | -1 | -4 | 65* | 15 | 68* | 78*
COc1ccc([N+](=O)[O-])cc1NC(=O)CSCc1ccc(Br)cc1 | 2 | -2 | -4 | 51* | 3 | -3 | x
O=C(Cn1cncn1)NCc1cccc2ccccc12 | -1 | 1 | -3 | 10 | 2 | x | x
Cc1nnc(N2CCCC(C(=O)NCc3ccc(OC(C)C)cc3)C2)c2nn(-c3ccccc3)c(C)c12 (centres undefined) | 2 | 6 | 10 | 52* | -5 | 3 | x
Cn1c(=O)c2c(SCC(=O)N3CCN(c4ccccc4)CC3)nc(C3CC3)nc2n(C)c1=O | 0 | 4 | -3 | 33 | -1 | x | x
O=C(COC(=O)c1ccc([N+](=O)[O-])s1)NNC(=O)c1ccccc1 | 1 | -2 | 4 | 30 | -3 | x | x
Cc1ccc(C)c(-n2nnnc2SCC(=O)NCCC2=CCCCC2)c1 | 0 | 0 | 0 | 26 | -3 | x | x
Cc1ccc2c(c1)cc(C(=O)NCc1ccccc1)n2C | 2 | -2 | -1 | 85* | -3 | 56* | 52*
CCOc1ccccc1C1C(C(=O)OC)=C(N)OC2=C1C(=O)CCC2 (centres undefined) | 1 | 2 | 2 | -18 | 2 | x | x
CCn1c2c(c(=N)c3c1CCC3)CCCC2 | -1 | -2 | -2 | 38 | -3 | x | x
CC(C)c1c(C(=O)N/N=C/c2ccccc2OCc2c(F)cccc2Cl)nnn1-c1nonc1N | 2 | 0 | -2 | 57* | 9 | 52* | 55*
c1ccc(N/N=C(\Cc2ncc[nH]2)c2ccccc2)cc1 | 1 | 7 | 0 | 15 | -1 | x | x
Cc1ccc(NC(=O)CN(C)C(=O)COC(=O)COc2cc(C)cc(C)c2)cc1 | x | -3 | -1 | x | x | x | x
SMILES | CHOP UPR activ | ABHD5-PLIN5 inh | Exocytosis inh | Mdm2 MdmX PPI | UPR XBP1 act | Mdm2 MdmX conf | Full FLuc ctr
Cc1sc2nc(C3CCCCC3)nc(SCC(=O)N3CC(=O)Nc4ccccc43)c2c1C | 2 | 7 | 0 | 56* | 6 | 18 | x
Cc1ccc(NS(=O)(=O)c2cc(-c3n[nH]c(=O)c4ccccc34)ccc2C)cc1 | 2 | 4 | 17 | 64* | 1 | 66* | 50*
COCCN(C(=O)Cc1cccs1)C(C(=O)NC1CCCC1)c1cc(OC)c(OC)c(OC)c1 (centres undefined) | 1 | 2 | -3 | 2 | 1 | x | x
Cc1ccc2cc(C)c(SCC(=O)NCc3ccco3)nc2c1 | -1 | 1 | 1 | 11 | -1 | x | x
N#C/C(N=Nc1ccccc1O)=N\Nc1ccccc1O | 7 | 22 | 10 | 82* | -2 | 94* | 18
COc1ccc(Cl)cc1NC(=O)c1nnn(CC(=O)Nc2ccc(C)c(C)c2)c1N | -1 | -1 | 0 | 53* | -2 | 32 | x
COc1cccc(CNC(=O)C2CCC(CNc3nc(=S)[nH]c4ccccc34)CC2)c1 (centres undefined) | 0 | -4 | 0 | 61* | 4 | -2 | x
Oc1nc(Nc2ccc(F)cc2)sc1/C=C1\C=Nc2ccccc21 | -1 | -2 | 24 | -9 | 1 | x | x
O=C(NCc1n[nH]c(=O)c2ccccc12)C1CC(=O)N(c2ccc(Cl)cc2)C1 (centres undefined) | 1 | -1 | -11 | 9 | -1 | x | x
N#Cc1c(-c2ccc(F)cc2)cc(-c2cccnc2)nc1N | 0 | 2 | -1 | 13 | 5 | x | x
CN1CCN(c2ccc(NC(=O)c3ccc(-c4cccc([N+](=O)[O-])c4)o3)cc2)CC1 | 2 | 11 | 11 | -4 | -4 | x | x
COc1ccc(-n2ncc3c(NC(C)C)ncnc32)cc1 | -3 | 3 | -3 | -58 | -3 | x | x
CN(C)c1ncnc2c1nnn2C1OC(CO)C(O)C1O (centres undefined) | x | -6 | 0 | x | x | x | x
CCc1ccc(S(=O)(=O)/N=C2\C=C(Nc3ccc(O)cc3)C(=O)c3ccccc32)cc1 | 3 | 3 | 86* | 100* | -10 | 97* | 2
O=C(c1n[nH]c(=O)c2ccccc12)N1CCN(c2ccc(F)cc2)CC1 | -1 | 2 | 1 | -23 | 1 | x | x
CCN1CCN(Cc2ccc(NC(=O)c3ccc(C)c(NC(=O)c4nccnc4N)c3)cc2C(F)(F)F)CC1 | -2 | 4 | -14 | 97* | -1 | 64* | 42*
